Experiment [1] concerns Escherichia coli. Nature of the experiment: Antibacterial activity against Escherichia coli by broth dilution assay. Format: functional. The essentials: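 MIC99 by broth-dilution assay; antibacterial and culture details are in the Supporting Information.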
For orientation: Dilution methods test growth across graded concentrations, often in twofold steps.

Experiment [2] relates to Escherichia coli. Nature of the experiment: Bactericidal activity against stationary form of Escherichia coli assessed as reduction in colony forming units by fluorescent based time-kill assay. In kind it is functional, organism-based.
For experiment [3], the system named is Escherichia coli. As to the kind of experiment: Bactericidal activity against persistent form of Escherichia coli assessed as reduction in colony forming units by fluorescent based time-kill assay. In kind it is functional, organism-based.
Experiment [4] deals with Escherichia coli. Nature of the experiment: Antibacterial activity against Escherichia coli isolate 6/23 infected in wound areas of BALB/c mouse assessed as reduction in colony forming units at 40 mg/kg dosed thrice daily for 4 days starting 6 hrs post infection and measured on day 5. In kind it is functional, organism-based.
The subject of experiment [5] is Escherichia coli. Nature of the experiment: Antimicrobial activity against compound-pre-treated Escherichia coli by broth dilution assay based drug resistance development assay. In kind it is functional, organism-based. The essentials: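 E. coli pre-treated with compound, then MIC₉₉ redetermined by broth-dilution assay in four replicates; reported as fold change in MIC₉₉ relative to starting value to assess resistance development.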

The record followed here is ChEMBL document CHEMBL4411332, “Deciphering the Role of Intramolecular Networking in Cholic Acid-Peptide Conjugates on the Lipopolysaccharide Surface in Combating Gram-Negative Bacterial Infections” (J Med Chem, 2019).

≈ marks a conversion by molar mass, not a printed value. Calls of active or inactive are those of the source. The calls are words filed in the database; no cut-off is given here.

In the experiment on Escherichia coli [1], `CC(C)C[C@H](N)C(=O)NCC(=O)O[C@@H]1CC[C@@]2(C)[C@@H](C1)C[C@@H](OC(=O)CNC(=O)[C@@H](N)CC(C)C)[C@@H]1[C@@H]2C[C@H](OC(=O)CNC(=O)[C@@H](N)CC(C)C)[C@]2(C)[C@@H]([C@H](C)CCC(=O)OCc3ccccc3)CC[C@@H]12` yielded an MIC99 of 8 to 128 µM (≈ 8.07 to 129 µg/mL).

With `CC1(C)S[C@@H]2[C@H](NC(=O)[C@H](N)c3ccccc3)C(=O)N2[C@H]1C(=O)O`, the outcome with Escherichia coli [2], with Escherichia coli [3] and in the experiment with Escherichia coli [4] was inactive.

Consider `C[C@H](CCC(=O)OCc1ccccc1)[C@H]1CC[C@H]2[C@@H]3[C@H](OC(=O)CNC(=O)CN)C[C@@H]4C[C@H](OC(=O)CNC(=O)CN)CC[C@]4(C)[C@H]3C[C@H](OC(=O)CNC(=O)CN)[C@]12C`, for which the MIC99 in the experiment with Escherichia coli [1] lay in the range of 8 to 128 µM (≈ 6.73 to 108 µg/mL).

The compound `C[C@H](N)C(=O)NCC(=O)O[C@@H]1CC[C@@]2(C)[C@@H](C1)C[C@@H](OC(=O)CNC(=O)[C@H](C)N)[C@@H]1[C@@H]2C[C@H](OC(=O)CNC(=O)[C@H](C)N)[C@]2(C)[C@@H]([C@H](C)CCC(=O)OCc3ccccc3)CC[C@@H]12` gave an MIC99 in the experiment on Escherichia coli [1] of 8 to 128 µM (≈ 7.06 to 113 µg/mL).

On to `NC[C@@H]1O[C@H](O[C@H]2[C@@H](O)[C@H](O[C@@H]3[C@@H](O)[C@H](N)C[C@H](N)[C@H]3O[C@H]3O[C@H](CN)[C@@H](O)[C@H](O)[C@H]3N)O[C@@H]2CO)[C@H](N)[C@@H](O)[C@@H]1O`, for which the outcome with Escherichia coli [5] was inactive.

As usually defined, the MIC99 is an inhibitory concentration at the 99% level, which refers to growth in some studies and to a panel of isolates in others. A higher MIC99 goes with lower susceptibility.
